Twelve compounds from ChEMBL document CHEMBL2029228, “Antimalarial activity of 9a-N substituted 15-membered azalides with improved in vitro and in vivo activity over azithromycin” (J Med Chem, 2012) can be followed below.

Assay [1] concerns Plasmodium berghei. As to the kind of experiment: Antimalarial activity against Plasmodium berghei KBG173 infected in mouse assessed as cured mouse at 5 mg/kg, iv BID administered on day 3, 4 and 5 post infection measured up to day 31. The assay is classed as functional, organism-based. Also on record: dose 5 mg/kg. The essentials: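 Male mice (24–30 g) inoculated intraperitoneally with 5 × 10⁶ P. berghei KBG-173-infected erythrocytes; parasitemia about 1.0–3.7% by day 3. Dosing twice daily on days 3–5 postinfection. Blood smears negative on day 31 counted as cured, scored as cured/total mice (5 per dose). Mice losing ≥20% body weight sacrificed.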

Assay [2] has as its system Plasmodium falciparum. As to the kind of experiment: Antimalarial activity against mefloquine-resistant Plasmodium falciparum TM91C235 assessed as [3H]hypoxanthine incorporation after 48 hrs. Format: functional, organism-based. The method in brief: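 Tritiated hypoxanthine incorporation assay (Desjardins method, Milhous modification) with 48 h drug exposure. Uses P. falciparum clone TM91C235 (Southeast Asian, mefloquine-resistant). Compounds 2-fold diluted over 11 concentrations. IC50 derived by nonlinear logistic dose-response fitting, averaged where multiple runs were done.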

Assay [3] deals with HepG2. The assay is described as follows: Cytotoxicity against human HepG2 cells after 24 hrs by MTS assay. Format: cell-based. Particulars: HepG2, 24 h. The essentials:
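HepG2 cells kept in RPMI 1640 with 10% FBS plus antibiotics at 37 °C, 5% CO₂. 50 000 cells per well exposed to 10 two-fold serial dilutions for 24 h. MTS reagent then added for 2 h more, absorbance read at 490 nm, IC50 derived.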
On the technique in general: Tetrazolium dyes change colour on reduction, which living cells bring about.

The source made the active and inactive calls. The calls are words filed in the database; no cut-off is given here.

For the compound `CC[C@H]1OC(=O)[C@H](C)[C@@H](O[C@H]2C[C@@](C)(OC)[C@@H](O)[C@H](C)O2)[C@H](C)[C@@H](O[C@@H]2O[C@H](C)C[C@H](N(C)C)[C@H]2O)[C@](C)(O)C[C@@H](C)CN(CCCNC(=O)CCc2ccccc2)[C@H](C)[C@@H](O)[C@]1(C)O`, the result in assay [1] was inactive.
On to `CC[C@H]1OC(=O)[C@H](C)[C@@H](O[C@H]2C[C@@](C)(OC)[C@@H](O)[C@H](C)O2)[C@H](C)[C@@H](O[C@@H]2O[C@H](C)C[C@H](N(C)C)[C@H]2O)[C@](C)(O)C[C@@H](C)CN(CCC(=O)N[C@H](C)c2cccc3ccccc23)[C@H](C)[C@@H](O)[C@]1(C)O`, for which, in assay [1], the result was inactive.
Consider `CC[C@H]1OC(=O)[C@H](C)[C@@H](O[C@H]2C[C@@](C)(OC)[C@@H](O)[C@H](C)O2)[C@H](C)[C@@H](O[C@@H]2O[C@H](C)C[C@H](N(C)C)[C@H]2O)[C@](C)(O)C[C@@H](C)CN(CCCNc2ccnc3ccccc23)[C@H](C)[C@@H](O)[C@]1(C)O`, for which, in assay [1], the outcome was inactive.
The term IC50 denotes the concentration needed to halve the response being measured. Turning to `CC[C@H]1OC(=O)[C@H](C)[C@@H](O[C@H]2C[C@@](C)(OC)[C@@H](O)[C@H](C)O2)[C@H](C)[C@@H](O[C@@H]2O[C@H](C)C[C@H](N(C)C)[C@H]2O)[C@](C)(O)C[C@@H](C)CN(CCC(=O)NCCCc2ccccc2)[C@H](C)[C@@H](O)[C@]1(C)O`, the figures for the half-inhibitory concentration (IC50) in assay [2] and in assay [3] were 89 nM and 40000 nM, respectively.
`CC[C@H]1OC(=O)[C@H](C)[C@@H](O[C@H]2C[C@@](C)(OC)[C@@H](O)[C@H](C)O2)[C@H](C)[C@@H](O[C@@H]2O[C@H](C)C[C@H](N(C)C)[C@H]2O)[C@](C)(O)C[C@@H](C)CN(CCC(=O)NCCc2ccccc2)[C@H](C)[C@@H](O)[C@]1(C)O`: the IC50 in assay [2] is 367 nM; in assay [3], over 50000 nM.
Take `CC[C@H]1OC(=O)[C@H](C)[C@@H](O)[C@H](C)[C@@H](O[C@@H]2O[C@H](C)C[C@H](N(C)C)[C@H]2O)[C@](C)(O)C[C@@H](C)CN(CCCNCc2cccnc2)[C@H](C)[C@@H](O)[C@]1(C)O`: the 50% inhibitory concentration (IC50) was 2510 nM in assay [2] and over 50000 nM in assay [3].
With `CC[C@H]1OC(=O)[C@H](C)[C@@H](O)[C@H](C)[C@@H](O[C@@H]2O[C@H](C)C[C@H](N(C)C)[C@H]2O)[C@](C)(O)C[C@@H](C)CN(CCCNc2ccnc3cc(Cl)ccc23)[C@H](C)[C@@H](O)[C@]1(C)O`, the IC50 amounted to 13 nM in assay [2] and 35000 nM in assay [3].
For the compound `CC[C@H]1OC(=O)[C@H](C)[C@@H](O[C@H]2C[C@@](C)(OC)[C@@H](O)[C@H](C)O2)[C@H](C)[C@@H](O[C@@H]2O[C@H](C)C[C@H](N(C)C)[C@H]2O)[C@](C)(O)C[C@@H](C)CN(CCCNc2cc(C)nc3ccc(OC)cc23)[C@H](C)[C@@H](O)[C@]1(C)O`, the IC50 is 854 nM in assay [2] and over 50000 nM in assay [3].
Take `CC[C@H]1OC(=O)[C@H](C)[C@@H](O)[C@H](C)[C@@H](O)[C@](C)(O)C[C@@H](C)CN(CCCNCc2ccc3ccccc3n2)[C@H](C)[C@@H](O)[C@]1(C)O`: the half-maximal inhibitory concentration (IC50) in assay [2] was 1970 nM; in assay [3] it was over 50000 nM.
For `CC[C@H]1OC(=O)[C@H](C)[C@@H](O)[C@H](C)[C@@H](O[C@@H]2O[C@H](C)C[C@H](N(C)C)[C@H]2O)[C@](C)(O)C[C@@H](C)CN(CCCNCc2cccc3ccccc23)[C@H](C)[C@@H](O)[C@]1(C)O`, the IC50 in assay [2] came to 55 nM; in assay [3], 38000 nM.
For `CC[C@H]1OC(=O)[C@H](C)[C@@H](O)[C@H](C)[C@@H](O[C@@H]2O[C@H](C)C[C@H](N(C)C)[C@H]2O)[C@](C)(O)C[C@@H](C)CN(CCCNCc2ccncc2)[C@H](C)[C@@H](O)[C@]1(C)O` the same measures were 3890 nM and over 50000 nM.
Turning to `CC[C@H]1OC(=O)[C@H](C)[C@@H](O)[C@H](C)[C@@H](O[C@@H]2O[C@H](C)C[C@H](N(C)C)[C@H]2O)[C@](C)(O)C[C@@H](C)CN(CCCNc2ccnc3ccccc23)[C@H](C)[C@@H](O)[C@]1(C)O`, the half-inhibitory concentration (IC50) is 437 nM in assay [2] and over 50000 nM in assay [3].
